Tb MetRS inh: T. brucei MetRS inhibitors, primary screen, biochemical, luminescence. methionyl-tRNA synthetase (Trypanosoma brucei brucei). purified T. brucei MetRS, ATP depletion, Kinase-Glo luminescence. inhibition, % at 11.9 µM. hit rate 0.4% among 360,000;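 active = inhibition above a per-plate cutoff of the control wells' mean inhibition plus 3 SD, cut at about 5.5% in these data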;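 note: 0% = DMSO wells median and 100% = median of wells with control inhibitor compound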
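Test system – parasite MetRS enzyme · Reagent – substrates ATP, L-methionine and bulk Escherichia coli tRNA · Doses – 11.9 µM compound single dose, 0.9% DMSO · Times – 15 min enzyme-compound preincubation, 2 h reaction, 10 min detection, 25 °C · Signal – Kinase-Glo luminescence, ATP depletion format · Controls – DMSO-only wells as low control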
APOBEC3G inh: APOBEC3G DNA deaminase inhibitors, primary screen, biochemical, fluorescence, single-stranded DNA substrate, uHTS; DNA dC->dU-editing enzyme APOBEC-3G (Homo sapiens), Q9HC16; recombinant A3G, ssDNA deamination FAM/TAMRA fluorescence; inhibition, % at 20 µM; hit rate 0.28% among 330,000;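 active = inhibition of at least 40% at 20 µM, with no more than 30% in the related APOBEC3A deaminase screen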;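 note: plate controls were DMSO wells with A3G for no effect and wells lacking A3G enzyme for full effect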
p-CIP stab down: p/CIP-EGFP fusion destabilizers, primary screen, fluorescence, F442A cells; hit rate 0.01% among 290,000; Q05BA5; decrease of EGFP signal, % at 10 µM; 16 h;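 active = EGFP signal decrease of at least 30% at 10 µM or well 3 SD below plate mean, unless failing retest; inactive = the rest, including hits failing retest or dose response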
PHOSPHO1 block: PubChem AID 1565. recombinant PHOSPHO1, absorbance phosphatase assay. hit rate 1.1% among 290,000. inhibition, % at 13.3 µM; in the data active = inhibition above about 60%
Target sequence (Q8TCT1 whole entry, looked up): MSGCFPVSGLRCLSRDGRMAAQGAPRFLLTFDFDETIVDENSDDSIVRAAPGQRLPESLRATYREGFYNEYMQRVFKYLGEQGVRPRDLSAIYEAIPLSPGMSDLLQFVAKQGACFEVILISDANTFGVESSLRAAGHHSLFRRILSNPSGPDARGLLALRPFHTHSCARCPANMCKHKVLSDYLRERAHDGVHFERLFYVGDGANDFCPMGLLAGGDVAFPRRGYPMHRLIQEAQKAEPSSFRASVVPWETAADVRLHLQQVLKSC
A3A deaminase: APOBEC3A ssDNA deaminase inhibitors, primary screen, selectivity assay for APOBEC3G inhibitor project, biochemical, FAM/TAMRA oligo cleavage fluorescence; DNA dC->dU-editing enzyme APOBEC-3A (Homo sapiens), P31941; recombinant A3A, FAM/TAMRA ssDNA deamination fluorescence; inhibition, % at 20 µM; hit rate 0.41% among 330,000;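 active = at least 40% inhibition at 20 µM here, with at most 30% in a related deaminase screen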;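 note: plate controls were A3A with DMSO for no effect and wells lacking A3A enzyme for full effect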
Target sequence (P31941 whole entry, looked up): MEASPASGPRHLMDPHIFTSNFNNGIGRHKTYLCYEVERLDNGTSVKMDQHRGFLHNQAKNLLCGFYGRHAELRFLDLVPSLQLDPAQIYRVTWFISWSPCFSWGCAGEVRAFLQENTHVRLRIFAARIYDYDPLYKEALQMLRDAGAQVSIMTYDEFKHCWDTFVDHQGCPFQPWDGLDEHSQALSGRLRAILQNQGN
Starred values were filed as active, the others as inactive. Most compounds without a hit are left out; they make up all but 1.8% or so of the library.

O=C(c1cccc(S(=O)(=O)N2CCCCCC2)c1)N1CCN(c2ccccc2F)CC1 was read as Tb MetRS inh -0.9, APOBEC3G inh -8.1, p-CIP stab down 1.6, PHOSPHO1 block 42.8 and A3A deaminase -3.0.
Cc1cc(C)c2c(c1)NC(C(=O)O)C1CC=CC21 (stereo not given) was read as Tb MetRS inh -0.1, APOBEC3G inh 70.1, p-CIP stab down -3.3, PHOSPHO1 block 45.3 and A3A deaminase 79.6.
CC(C)OC(=O)CSc1nnc(-c2cnccn2)n1Cc1ccco1 was read as Tb MetRS inh -0.9, APOBEC3G inh -4.3, p-CIP stab down -6.2, PHOSPHO1 block 11.7 and A3A deaminase -1.9.
O=C1CCCCC1Sc1nnc(Cc2cccs2)n1CCc1ccccc1 (stereo not given) was read as Tb MetRS inh 0.1, APOBEC3G inh -11.1, p-CIP stab down -4.8, PHOSPHO1 block 71.3* and A3A deaminase -4.3.
Screening N#Cc1c(NC(=O)c2ccccc2Cl)n(Cc2ccccc2)c2nc3ccccc3nc12 returned Tb MetRS inh 6.8*, p-CIP stab down -6.3 and PHOSPHO1 block 0.8.
Screening c1ccc(CCc2nn3c(-c4ccncc4)nnc3s2)cc1 returned Tb MetRS inh 0.0, APOBEC3G inh 17.2, p-CIP stab down -8.3, PHOSPHO1 block -21.3 and A3A deaminase 6.6.
CCOc1ccc2[nH]c(=S)[nH]c2c1 was read as Tb MetRS inh -0.2, APOBEC3G inh 24.0, p-CIP stab down -7.4, PHOSPHO1 block 102.7* and A3A deaminase 1.2.
O=C(c1cc([N+](=O)[O-])ccc1N1CCOCC1)N1CCCCC1 was read as Tb MetRS inh 1.3, APOBEC3G inh -4.7, p-CIP stab down -2.2, PHOSPHO1 block 35.0 and A3A deaminase -0.6.
COc1ccc2[nH]c3c(=O)n(CCCCC(=O)N4CCC(C(N)=O)CC4)c(=S)[nH]c3c2c1 was read as Tb MetRS inh 0.3, APOBEC3G inh 26.7, p-CIP stab down -4.6, PHOSPHO1 block 103.5* and A3A deaminase -9.0.
Screening COc1ccc(C2=NOC(Cn3nc(C(=O)NCc4ccco4)cc3-c3ccccc3)C2)cc1 (stereo not given) returned Tb MetRS inh -0.3, APOBEC3G inh -7.5 and A3A deaminase 0.8.
Screening Cc1nc(SCC(=O)c2ccc(F)cc2)n[nH]1 returned Tb MetRS inh 0.1, APOBEC3G inh 24.3, p-CIP stab down -13.7, PHOSPHO1 block 94.8* and A3A deaminase -3.7.
Screening Cc1cc(SCC(=O)NC(=O)c2cccn2C)nc2ccccc12 returned Tb MetRS inh -0.3, APOBEC3G inh -6.7, p-CIP stab down 1.2, PHOSPHO1 block 23.6 and A3A deaminase -6.5.
Cc1ccc(NNC(=O)c2ccno2)cc1Cl was read as Tb MetRS inh -0.4, APOBEC3G inh 7.5, p-CIP stab down -13.3, PHOSPHO1 block 33.4 and A3A deaminase -3.4.
CCCNC(=O)C1(C)CCN(C(=O)C2(c3ccc(Cl)cc3)CCCC2)C1 (stereo not given) was read as Tb MetRS inh -0.2.
CC(=O)NC1C(Oc2ccccc2C)OC2COC(c3ccco3)OC2C1O (stereo not given) was read as Tb MetRS inh 0.9, APOBEC3G inh -5.2, p-CIP stab down -12.4, PHOSPHO1 block -4.0 and A3A deaminase 3.6.
Screening CC(Oc1ccc([N+](=O)[O-])cc1)C(=O)NCCCN1CCOCC1 (stereo not given) returned Tb MetRS inh -0.5, APOBEC3G inh 2.9, p-CIP stab down -10.4, PHOSPHO1 block 65.8* and A3A deaminase 0.4.
For COc1cc(NC(=O)Cn2cnc3c(nc4n3CCCCC4)c2=O)cc(OC)c1OC the results were Tb MetRS inh 0.7, APOBEC3G inh 17.3, p-CIP stab down 2.2, PHOSPHO1 block 75.1* and A3A deaminase 2.3.
For CN(CCn1ccnc1)Cc1cn(-c2ccccc2)nc1-c1ccc2c(c1)OCO2 the results were Tb MetRS inh -0.1, APOBEC3G inh -11.2, p-CIP stab down 3.6, PHOSPHO1 block 60.1* and A3A deaminase -7.2.
For COc1ccc(CC(=O)NNC(=S)NC(=O)c2cccnc2)cc1 the results were Tb MetRS inh -0.4, APOBEC3G inh 32.0, p-CIP stab down 2.8, PHOSPHO1 block 85.0* and A3A deaminase 1.2.
`N#CC1=C(N)Oc2cc(N)ccc2C1c1ccsc1` (stereo not given) gave Tb MetRS inh 0.2, APOBEC3G inh 0.8, p-CIP stab down -5.7, PHOSPHO1 block 14.0 and A3A deaminase 1.0.

Screening data (PubChem)
